# Source: ChEMBL document CHEMBL4814016, “Balancing potency and basicity by incorporating fluoropyridine moieties: Discovery of a 1-amino-3,4-dihydro-2,6-naphthyridine BACE1 inhibitor that affords robust and sustained central Aβ reduction” (Eur J Med Chem, 2021)
# Assays:
# [1] = Dissociation constant, pKa of compound by capillary electrophoresis; assay type: physicochemical
# Summary of the method: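 pKa measured by capillary electrophoresis.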
# [2] = target: T1, Beta-secretase 1 (Homo sapiens, UniProt P56817); assay: Inhibition of BACE1 in human SH-SY5Y cells expressing APP assessed as reduction in Abeta40 by HTRF assay; assay type: cell-based
# T1 sequence (P56817 whole entry): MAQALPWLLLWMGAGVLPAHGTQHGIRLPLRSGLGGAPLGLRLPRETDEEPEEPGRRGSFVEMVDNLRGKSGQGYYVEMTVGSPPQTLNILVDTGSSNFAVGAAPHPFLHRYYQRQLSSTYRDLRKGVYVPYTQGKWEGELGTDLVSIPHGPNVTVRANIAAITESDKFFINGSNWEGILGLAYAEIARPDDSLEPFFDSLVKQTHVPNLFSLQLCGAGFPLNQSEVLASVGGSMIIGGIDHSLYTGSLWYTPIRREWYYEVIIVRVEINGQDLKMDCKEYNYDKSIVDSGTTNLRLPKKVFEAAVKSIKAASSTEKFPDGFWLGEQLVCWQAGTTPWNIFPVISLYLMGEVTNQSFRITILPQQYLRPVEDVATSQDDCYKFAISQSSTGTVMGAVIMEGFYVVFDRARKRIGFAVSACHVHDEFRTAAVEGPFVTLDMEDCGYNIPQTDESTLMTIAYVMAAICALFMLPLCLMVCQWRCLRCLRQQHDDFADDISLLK
# Summary of the method: (§1)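 The figures are means of at least two determinations. BACE1 activity was measured with a biochemical HTRF assay on an APP-derived peptide substrate. In the cellular assay, secreted Aβ40 from SH-SY5Y neuroblastoma cells transfected with human APP was measured by HTRF, and the IC50 derived from it.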
# [3] = target: hERG (KCNH2) (Homo sapiens, UniProt Q12809); assay: Inhibition of human ERG at 5 uM by automated patch clamp assay relative to control
# Sequence of hERG (KCNH2) (Q12809 whole entry): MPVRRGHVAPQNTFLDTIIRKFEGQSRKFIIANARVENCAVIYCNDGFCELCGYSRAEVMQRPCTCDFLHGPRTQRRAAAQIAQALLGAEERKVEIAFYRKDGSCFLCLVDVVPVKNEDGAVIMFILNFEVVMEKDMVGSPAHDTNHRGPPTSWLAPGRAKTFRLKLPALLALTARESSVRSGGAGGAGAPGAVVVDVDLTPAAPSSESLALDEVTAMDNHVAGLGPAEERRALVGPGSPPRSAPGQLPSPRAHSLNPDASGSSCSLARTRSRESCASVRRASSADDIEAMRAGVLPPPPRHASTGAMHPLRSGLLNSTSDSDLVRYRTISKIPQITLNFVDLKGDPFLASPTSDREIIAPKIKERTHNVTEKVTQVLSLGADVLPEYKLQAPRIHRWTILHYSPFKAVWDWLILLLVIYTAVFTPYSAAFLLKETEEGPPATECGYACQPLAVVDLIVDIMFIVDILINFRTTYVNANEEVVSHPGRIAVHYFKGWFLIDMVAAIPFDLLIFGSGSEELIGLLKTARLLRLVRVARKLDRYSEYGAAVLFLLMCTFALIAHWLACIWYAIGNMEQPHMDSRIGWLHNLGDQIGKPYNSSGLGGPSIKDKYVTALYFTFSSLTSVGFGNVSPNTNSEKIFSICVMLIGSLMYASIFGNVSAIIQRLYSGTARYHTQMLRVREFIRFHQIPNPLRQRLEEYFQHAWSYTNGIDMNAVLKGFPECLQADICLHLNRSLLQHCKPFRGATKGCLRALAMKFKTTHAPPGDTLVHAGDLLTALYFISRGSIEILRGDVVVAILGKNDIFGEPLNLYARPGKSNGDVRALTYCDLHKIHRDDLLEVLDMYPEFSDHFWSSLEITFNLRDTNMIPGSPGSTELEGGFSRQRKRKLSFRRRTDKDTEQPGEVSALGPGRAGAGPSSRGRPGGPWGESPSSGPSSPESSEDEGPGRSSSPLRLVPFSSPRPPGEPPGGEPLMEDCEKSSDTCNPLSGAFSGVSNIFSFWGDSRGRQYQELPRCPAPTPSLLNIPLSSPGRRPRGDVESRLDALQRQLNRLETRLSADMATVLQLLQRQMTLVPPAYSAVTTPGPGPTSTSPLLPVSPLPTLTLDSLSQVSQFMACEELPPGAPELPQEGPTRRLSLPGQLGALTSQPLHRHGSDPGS
# Summary of the method: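 hERG inhibition measured at 5 µM with an automated patch clamp assay.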
# [4] = target: T1, Beta-secretase 1; assay: Inhibition of BACE1 (unknown origin) by HTRF assay; summary of the method: as §1
# [5] = target: P-gp (MDR1, ABCB1) (Homo sapiens, UniProt P08183); assay: Substrate activity at P-gp (unknown origin) transfected in LLC-PK1 cells expressing human MDR1 gene assessed as efflux ratio; assay type: ADME, cell-based
# Sequence of P-gp (MDR1, ABCB1) (P08183 whole entry): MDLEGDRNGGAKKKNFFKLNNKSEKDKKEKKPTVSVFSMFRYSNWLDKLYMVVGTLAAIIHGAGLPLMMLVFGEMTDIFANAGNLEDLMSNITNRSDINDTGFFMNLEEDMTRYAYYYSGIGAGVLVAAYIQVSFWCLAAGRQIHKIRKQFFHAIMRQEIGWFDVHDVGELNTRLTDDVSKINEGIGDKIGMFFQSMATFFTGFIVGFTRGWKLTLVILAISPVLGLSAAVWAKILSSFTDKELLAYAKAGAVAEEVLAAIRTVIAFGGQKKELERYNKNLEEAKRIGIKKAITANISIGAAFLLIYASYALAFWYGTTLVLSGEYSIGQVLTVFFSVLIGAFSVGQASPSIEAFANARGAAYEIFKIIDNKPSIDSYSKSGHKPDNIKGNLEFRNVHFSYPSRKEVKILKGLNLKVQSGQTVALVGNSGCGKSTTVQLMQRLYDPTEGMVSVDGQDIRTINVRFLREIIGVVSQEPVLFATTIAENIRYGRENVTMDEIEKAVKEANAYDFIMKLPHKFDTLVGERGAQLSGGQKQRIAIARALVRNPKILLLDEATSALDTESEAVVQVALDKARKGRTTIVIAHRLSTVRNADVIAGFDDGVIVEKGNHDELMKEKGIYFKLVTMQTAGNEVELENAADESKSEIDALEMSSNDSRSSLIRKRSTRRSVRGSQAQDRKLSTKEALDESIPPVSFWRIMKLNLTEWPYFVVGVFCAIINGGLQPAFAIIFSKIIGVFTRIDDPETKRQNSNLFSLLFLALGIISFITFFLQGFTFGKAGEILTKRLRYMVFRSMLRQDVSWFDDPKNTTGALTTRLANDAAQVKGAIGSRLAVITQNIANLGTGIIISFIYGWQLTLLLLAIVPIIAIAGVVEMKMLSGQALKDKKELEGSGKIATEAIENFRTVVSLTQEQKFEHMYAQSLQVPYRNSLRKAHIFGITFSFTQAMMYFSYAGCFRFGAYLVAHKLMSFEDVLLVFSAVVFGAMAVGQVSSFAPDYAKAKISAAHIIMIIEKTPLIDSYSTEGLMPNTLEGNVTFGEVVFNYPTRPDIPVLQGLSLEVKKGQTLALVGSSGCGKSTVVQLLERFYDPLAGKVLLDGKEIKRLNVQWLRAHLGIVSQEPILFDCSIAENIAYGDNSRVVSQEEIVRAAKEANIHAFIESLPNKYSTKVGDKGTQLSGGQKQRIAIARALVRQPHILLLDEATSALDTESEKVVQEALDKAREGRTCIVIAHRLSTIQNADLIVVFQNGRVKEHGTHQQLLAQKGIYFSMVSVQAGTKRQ
# [6] = Clearance in rat at 0.5 mg/kg, iv; assay type: ADME, organism-based; conditions: in vivo
# Summary of the method: (§2)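 Single iv dose of 0.5 mg/kg in rats, n = 2. Total clearance and steady-state volume of distribution were taken from the plasma profile.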
# [7] = Ratio of drug level in Cerebrospinal fluid to plasma in Beagle dog at 1 mg/kg, po measured after 24 hrs; assay type: ADME, organism-based, Canis lupus familiaris, CSF/Plasma
# Summary of the method: (§3)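 Beagle dogs, n = 3, were given 1 mg/kg orally as a suspension in 0.5% methylcellulose. Plasma and CSF drug concentrations were measured at 3, 7, 10 and 24 h. The CSF ratio is CSF concentration over unbound plasma concentration.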
# [8] = Fraction unbound in Beagle dog serum; assay type: ADME, cell-free, Canis lupus familiaris
# Summary of the method: (§4)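 Fraction unbound measured in rat and dog serum.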
# [9] = Volume of distribution at steady state in rat at 0.5 mg/kg, iv; assay type: ADME, organism-based; conditions: in vivo, read-out: Vdss; summary of the method: as §2
# [10] = Oral bioavailability in rat at 1 mg/kg; assay type: ADME, organism-based; conditions: in vivo
# Summary of the method: (§5)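 Rats dosed orally at 1 mg/kg, n = 2. Plasma AUC, Cmax and Tmax were taken from the profile. Bioavailability was calculated against an iv dose of 0.5 mg/kg, n = 2.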
# [11] = Ratio of drug level in Cerebrospinal fluid to plasma in Beagle dog at 1 mg/kg, po measured after 10 hrs; assay type: ADME, organism-based, Canis lupus familiaris, CSF/Plasma; summary of the method: as §3
# [12] = Drug concentration in Beagle dog cerebrospinal fluid at 1 mg/kg, po measured after 24 hrs; assay type: ADME, organism-based, Canis lupus familiaris; conditions: read-out: Ct; summary of the method: as §3
# [13] = Fraction unbound in rat serum; assay type: ADME, cell-free; summary of the method: as §4
# [14] = Plasma concentration in Beagle dog at 1 mg/kg, po measured after 7 hrs; assay type: ADME, organism-based, Canis lupus familiaris; summary of the method: as §3
# [15] = In vivo inhibition of amyloid beta in Beagle dog cerebrospinal fluid at 1 mg/kg, po measured after 24 hrs by ELISA; assay type: functional; conditions: Canis lupus familiaris
# Summary of the method: (§6)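 Beagle dogs, n = 3, received 1 mg/kg orally as a 0.5% methylcellulose suspension. Total Aβ in CSF was measured by ELISA at 10 and 24 h and expressed as % reduction.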
# [16] = Metabolic stability in rat liver microsomes assessed as parent compound remaining measured after 30 mins; assay type: ADME, Microsome; conditions: read-out: Stabilty
# Summary of the method: (§7)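 Parent compound remaining (%) measured after 30 min incubation in rat or dog liver microsomes.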
# [17] = Tmax in Beagle dog at 1 mg/kg, po; conditions: in vivo
# [18] = Cmax in Beagle dog at 1 mg/kg, po; conditions: in vivo
# [19] = Plasma concentration in Beagle dog at 1 mg/kg, po measured after 10 hrs; assay type: ADME, organism-based, Canis lupus familiaris; summary of the method: as §3
# [20] = AUC in Beagle dog at 1 mg/kg, po; conditions: in vivo
# [21] = Ratio of drug level in Beagle dog cerebrospinal fluid after 24 hrs to IC50 for inhibition of BACE1 in human SH-SY5Y cells expressing APP assessed as reduction in Abeta40 by HTRF assay; assay type: cell-based
# Summary of the method: (§8)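 CSF drug concentration in dogs dosed orally at 1 mg/kg (0.5% methylcellulose suspension) at 10 and 24 h, divided by the cellular Aβ40 HTRF IC50 from SH-SY5Y cells expressing human APP.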
# [22] = Cmax in rat at 1 mg/kg, po; assay type: ADME, organism-based; set-up: route oral, dose 1 mg/kg; conditions: in vivo; summary of the method: as §5
# [23] = Metabolic stability in Beagle dog liver microsomes assessed as parent compound remaining measured after 30 mins; assay type: ADME, Canis lupus familiaris, Microsome; conditions: read-out: Stabilty; summary of the method: as §7
# [24] = Plasma concentration in Beagle dog at 1 mg/kg, po measured after 24 hrs; assay type: ADME, organism-based, Canis lupus familiaris; summary of the method: as §3
# [25] = In vivo inhibition of amyloid beta in Beagle dog cerebrospinal fluid at 1 mg/kg, po measured after 10 hrs by ELISA; assay type: functional; conditions: Canis lupus familiaris; summary of the method: as §6
# [26] = AUC in rat at 1 mg/kg, po; assay type: ADME, organism-based; set-up: dose 1 mg/kg; conditions: in vivo; summary of the method: as §5
# [27] = Tmax in rat at 1 mg/kg, po; assay type: ADME, organism-based; conditions: in vivo; summary of the method: as §5
# [28] = Drug concentration in Beagle dog cerebrospinal fluid at 1 mg/kg, po measured after 10 hrs; assay type: ADME, organism-based, Canis lupus familiaris; conditions: read-out: Ct; summary of the method: as §3
# [29] = Plasma concentration in Beagle dog at 1 mg/kg, po measured after 3 hrs; assay type: ADME, organism-based, Canis lupus familiaris; summary of the method: as §3
# [30] = Ratio of drug level in Beagle dog cerebrospinal fluid after 10 hrs to IC50 for inhibition of BACE1 in human SH-SY5Y cells expressing APP assessed as reduction in Abeta40 by HTRF assay; assay type: cell-based; summary of the method: as §8
# [31] = Ratio of drug level in brain to plasma in rat at 0.5 mg/kg, iv; assay type: ADME, organism-based
# Summary of the method: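 Rats given 0.5 mg/kg iv, n = 2. Result is the total brain-to-plasma concentration ratio (Kp).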
# [32] = target: T1, Beta-secretase 1; assay: Inhibition of BACE1 (unknown origin)
smiles,measurement,setting,value
CC1(c2cc(NC(=O)c3ccc(C#N)cn3)ccc2F)Cc2ncccc2C(N)=N1 (configuration not stated),pKa,[1],9.4
same,IC50,[2],4.1 nM
CC1(c2cc(NC(=O)c3ccc(C#N)cn3)ccc2F)Cc2cncc(F)c2C(N)=N1 (configuration not stated),pKa,[1],7.3
same,inhibition at 5 µM,[3],92%
same,IC50,[4],118 nM
same,IC50,[2],11 nM
CC1(c2cc(NC(=O)c3ccc(C#N)cn3)ccc2F)Cc2cnccc2C(N)=N1 (configuration not stated),pKa,[1],9
same,inhibition at 5 µM,[3],85%
same,IC50,[4],21 nM
same,efflux ratio,[5],37
same,IC50,[2],1.5 nM
CC1(c2cc(NC(=O)c3ccc(C#N)cn3)ccc2F)Cc2c(F)cncc2C(N)=N1 (configuration not stated),pKa,[1],7.6
same,inhibition at 5 µM,[3],72%
same,IC50,[4],12 nM
same,efflux ratio,[5],13
same,IC50,[2],0.25 nM
CC1(c2cc(NC(=O)c3ccc(C#N)cn3)ccc2F)Cc2c(ccnc2F)C(N)=N1 (configuration not stated),IC50,[4],14 nM
same,IC50,[2],0.36 nM
C[C@@]1(c2cc(NC(=O)c3ccc(C#N)cn3)ccc2F)Cc2c(ccnc2F)C(N)=N1,clearance,[6],45 mL/min/kg
same,Kp at 24 h,[7],0.083
same,fraction unbound,[8],0.14
same,Vd,[9],14 L/kg
same,pKa,[1],8.2
same,bioavailability,[10],33%
same,Kp at 10 h,[11],0.07
same,concentration at 24 h,[12],0.52 ng/mL
same,fraction unbound,[13],0.15
same,concentration at 7 h,[14],65 ng/mL
same,inhibition in vivo at 1 mg/kg,[15],47%
same,remaining at 0.5 h,[16],22%
same,Tmax,[17],4.3 h
same,Cmax,[18],78 ng/mL
same,concentration at 10 h,[19],64 ng/mL
same,AUC,[20],3890 ng·h/mL
same,inhibition at 5 µM,[3],88%
same,Ratio,[21],3
same,Cmax,[22],9 ng/mL
same,remaining at 0.5 h,[23],93%
same,concentration at 24 h,[24],47 ng/mL
same,inhibition in vivo at 1 mg/kg,[25],49%
same,IC50,[4],9.1 nM
same,efflux ratio,[5],13
same,AUC,[26],122 ng·h/mL
same,Tmax,[27],4 h
same,concentration at 10 h,[28],0.56 ng/mL
same,IC50,[2],0.41 nM
same,concentration at 3 h,[29],72 ng/mL
same,Ratio,[30],3.3
same,Kp,[31],0.28
CC1(c2cc(NC(=O)c3ccc(C#N)cn3)ccc2F)Cc2ccncc2C(N)=N1 (configuration not stated),pKa,[1],9.5
same,inhibition at 5 µM,[3],83%
same,IC50,[4],8.1 nM
same,IC50,[2],1.3 nM
CC1(c2cc(NC(=O)c3ccc(C#N)cn3)ccc2F)N=C(N)c2ccccc2O1 (configuration not stated),IC50,[32],82 nM
CC1(c2cc(NC(=O)c3ccc(C#N)cn3)ccc2F)Cc2cccnc2C(N)=N1 (configuration not stated),pKa,[1],9.8
same,IC50,[4],394 nM
same,IC50,[2],26 nM
